Data as given in publication PMC10374283 (Journal of medicinal chemistry, 2023).
Entries after “also recorded” stand apart in the source; their conditions may differ.

Tests used:
[1] = target: T1, SARS-CoV-2 Nsp14 (Severe acute respiratory syndrome coronavirus 2, UniProt P0DTD1); experiment: biochemical; assay type: biochemical
[2] = target: Nsp14 (Severe acute respiratory syndrome coronavirus 2, UniProt P0DTD1); experiment: Assessment of covalent binding to Nsp14 by LC-MS; set-up: species or system SARS-CoV-2
Method in brief: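 SARS-CoV-2 Nsp14 was E. coli-expressed with a His6-SUMO tag and purified after SUMO removal. Protein was incubated with a 20-fold molar excess of test compound for 2 h at room temperature (20 °C), then diluted in 0.1% formic acid. Separation used HPLC with a 5–95% acetonitrile/water gradient, followed by ESI time-of-flight mass spectrometry.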

[3] = tested on: SARS-CoV-2; experiment: Antiviral activity versus cell toxicity; assay type: cell-based
[4] = Colloidal aggregation by dynamic light scattering; assay type: physicochemical; conditions: for colloid-like particle formation by DLS: 50 mM KPi pH 7.0, 1% DMSO; for CAC relative to Nsp14 IC50: DLS CAC divided by Nsp14 IC50
[5] = target: T1, SARS-CoV-2 Nsp14; experiment: Mechanism of action: IC50 at varying SAM and RNA concentrations; assay type: biochemical; conditions: varying SAM or RNA concentration
[6] = target: AmpC β-lactamase (AmpC) (Escherichia coli, UniProt P00811); assay type: biochemical; conditions: for inhibition of AmpC: absence of detergent; for inhibition of AmpC with detergent: with 0.01% Triton X-100
[7] = tested on: malate dehydrogenase (MDH); experiment: Aggregation counter-screen, malate dehydrogenase inhibition; assay type: biochemical; conditions: for inhibition of MDH: absence of detergent; for inhibition of MDH with detergent: with 0.01% Triton X-100
[8] = tested on: panel of 30 human SAM-dependent MTases; experiment: Selectivity panel of 30 human SAM-dependent protein and RNA MTases; assay type: biochemical; conditions: compounds at 10 μM, 30 human MTases
[9] = target: T1, SARS-CoV-2 Nsp14; assay type: biochemical; conditions: preincubated at 10-fold IC50 for 1 h, diluted 100-fold
[10] = tested on: MDH or AmpC; experiment: Aggregation counter-screen, enzyme not specified per compound; assay type: biochemical; conditions: for inhibition of MDH or AmpC: absence of detergent; for inhibition of MDH or AmpC with detergent: with 0.01% of detergent

Sequence of AmpC β-lactamase (AmpC) (P00811 20-377): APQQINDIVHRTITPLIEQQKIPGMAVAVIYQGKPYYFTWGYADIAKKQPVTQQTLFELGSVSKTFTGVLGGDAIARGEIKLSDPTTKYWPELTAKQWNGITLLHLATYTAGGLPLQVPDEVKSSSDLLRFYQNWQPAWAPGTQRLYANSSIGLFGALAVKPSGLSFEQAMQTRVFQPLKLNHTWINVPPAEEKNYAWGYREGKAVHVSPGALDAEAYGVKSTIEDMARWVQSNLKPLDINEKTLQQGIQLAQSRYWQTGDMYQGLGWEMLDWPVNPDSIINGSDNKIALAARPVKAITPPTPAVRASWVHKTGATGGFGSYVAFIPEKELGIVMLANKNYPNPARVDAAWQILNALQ

CCC(=O)NCCC(=O)N1CCC(C2C(=O)Nc3cc(Cl)ccc32)CC1 (centres unmarked) [ZD160–68, N-(3-(4-(6-Chloro-2-oxoindolin-3-yl)piperidin-1-yl)-3-oxopropyl)-propionamide]
Nsp14 enzymatic inhibition (in words) [1]: inactive; also recorded: no enzymatic inhibition

C=CC(=O)N(C)c1ccc(C(=O)Nc2ccc(-c3cn4ccsc4n3)cc2)cc1 [acryl41]
covalent adduct formation with Nsp14 by mass spectrometry [2]: did not form a measurable adduct by mass spectrometry

C=CC(=O)NC[C@H](OC)C(=O)N1CCC(C2C(=O)Nc3cc(Cl)ccc32)CC1 (stereo partly drawn) [acryl42_10, N-((2S)-3-(4-(6-Chloro-2-oxoindolin-3-yl)piperidin-1-yl)-2-methoxy-3-oxopropyl)acrylamide]
IC50 [1]: 7 µM | fold more potent than acryl42 ([1]; relative to parent acryl42): 4.5 fold | antiviral activity versus cell toxicity [3]: for none of them could we distinguish anti-viral activity from cell toxicity

Cc1nc2ncc(-c3c[nH]nn3)cc2[nH]1 [‘0222, 2-Methyl-6-(1H-1,2,3-triazol-4-yl)-1H-imidazo[4,5-b]pyridine]
colloid-like particle formation by DLS [4]: CACs at relevant concentrations

Oc1ccccc1-c1ncnc2[nH]ccc12 [‘0683, 2-(7H-Pyrrolo[2,3-d]pyrimidin-4-yl)phenolv]
pattern of inhibition versus SAM and RNA [5]: competitive and presumably reversible inhibitor of both SAM and RNA binding | ligand efficiency (LE) ([1]; from Nsp14 IC50): 0.42 kcal/heavy atom | inhibition of AmpC [6]: both MDH and AmpC | inhibition of MDH [7]: both MDH and AmpC | antiviral activity versus cell toxicity [3]: for none of them could we distinguish anti-viral activity from cell toxicity

C=C(Cl)COC(=O)c1cnc2[nH]ccc2c1 [‘0741, 2-Chloroallyl 1H-pyrrolo[2,3-b]pyridine-5-carboxylate]
inhibition of MDH [7]: inhibited MDH | inhibition of MDH with detergent [7]: this effect was smaller

CN(C)c1cncc(NC(=O)c2ccc(C=O)cc2O)c1 [‘1889, N-(5-(Dimethylamino)pyridin-3-yl)-4-formyl-2-hydroxybenza-mide]
inhibition of AmpC [6]: did not inhibit either counter-screening enzyme under any measured condition | inhibition of MDH [7]: did not inhibit either counter-screening enzyme under any measured condition | CAC relative to Nsp14 IC50 [4]: CAC five-fold higher than its Nsp14 IC50

N#Cc1ccc(NC(=O)c2cc(C=O)n3c2CCCC3)c2cc(O)ccc12 [‘1911, N-(4-Cyano-7-hydroxynaphthalen-1-yl)-3-formyl-5,6,7,8-tetra-hydroindolizine-1-carboxamide]
inhibition of panel enzymes (>50% criterion) [8]: inhibiting only two histone MTases; also recorded: only hit two very closely related MTases | covalent adduct formation with Nsp14 by mass spectrometry [2]: did not increase the molecular mass of Nsp14 | inhibition of AmpC [6]: did inhibit AmpC and MDH in the absence of Triton | inhibition of AmpC with detergent [6]: this inhibition disappeared | inhibition of MDH [7]: did inhibit AmpC and MDH in the absence of Triton | inhibition of MDH with detergent [7]: this inhibition disappeared | reversibility of Nsp14 inhibition by jump/rapid dilution [9]: little residual inhibition when diluted below its IC50 | antiviral activity versus cell toxicity [3]: for none of them could we distinguish anti-viral activity from cell toxicity | colloid-like particle formation by DLS [4]: did form colloid-like particles by DLS at a relevant concentration

O=C(COC(=O)c1cc(-c2ccoc2)n[nH]1)Nc1ccc(Br)cc1 [‘1988, 2-((4-Bromophenyl)amino)-2-oxoethyl 3-(Furan-3-yl)-1H-pyra-zole-5-carboxylate]
pattern of inhibition versus SAM and RNA [5]: SAM- and RNA-competitive pattern of inhibition | inhibition of panel enzymes (>50% criterion) [8]: inhibiting nine enzymes more than 50% | IC50 [1]: 6 µM | inhibition of AmpC with detergent [6]: inhibition of both enzymes disappeared | inhibition of MDH [7]: inhibition of MDH was in a relevant range | inhibition of MDH with detergent [7]: inhibition of both enzymes disappeared | reversibility of Nsp14 inhibition by jump/rapid dilution [9]: noncovalent inhibitor | antiviral activity versus cell toxicity [3]: for none of them could we distinguish anti-viral activity from cell toxicity | colloid-like particle formation by DLS [4]: formed colloid-like particles by DLS | CAC relative to Nsp14 IC50 [4]: 10 fold

Cc1c(C(=O)/C=C/c2ccc(O)c([N+](=O)[O-])c2)c(C#N)c2n1CCC2 [‘4824, (E)-6-(3-(4-Hydroxy-3-nitrophenyl)acryloyl)-5-methyl-2,3-dihydro-1H-pyrrolizine-7-carbonitrile]
pattern of inhibition versus SAM and RNA [5]: SAM- and RNA-competitive pattern of inhibition | inhibition of panel enzymes (>50% criterion) [8]: no inhibition greater than 50% for any enzyme in the panel; also recorded: Nsp14-selective | inhibition of AmpC [6]: did inhibit the counter-screening enzymes MDH and AmpC at relevant concentrations | inhibition of AmpC with detergent [6]: inhibition was largely or entirely eliminated | inhibition of MDH [7]: did inhibit the counter-screening enzymes MDH and AmpC at relevant concentrations | inhibition of MDH with detergent [7]: inhibition was largely or entirely eliminated | reversibility of Nsp14 inhibition by jump/rapid dilution [9]: inhibition by ‘4824 is not due to the nitrile electrophile | colloid-like particle formation by DLS [4]: did not form detectable particles by DLS

Cc1cc(C(=O)Nc2cccc(N3CCNC3=O)c2C)sc1C=O [‘4975, 5-Formyl-4-methyl-N-(2-methyl-3-(2-oxoimidazolidin-1-yl)-phenyl)thiophene-2-carboxamide]
antiviral activity versus cell toxicity [3]: for none of them could we distinguish anti-viral activity from cell toxicity

CC(C)SCn1cnc2cnn(C)c2c1=O [‘5604, 6-((Isopropylthio)methyl)-1-methyl-1H-pyrazolo[4,3-d]-pyrimidin-7(6H)-One]
inhibition of MDH [7]: inhibited MDH | colloid-like particle formation by DLS [4]: CACs at relevant concentrations

O=C(NC1CSC1)c1ncnn2cccc12 [‘5763, N-(Thietan-3-yl)pyrrolo[2,1-f][1,2,4]triazine-4-carboxamide]
colloid-like particle formation by DLS [4]: CACs at relevant concentrations

Cn1ncc(N)c1-c1cc2ccccc2[nH]1 [‘6066, 5-(1H-Indol-2-yl)-1-methyl-1H-pyrazol-4-amine]
colloid-like particle formation by DLS [4]: CACs at relevant concentrations

N#Cc1c(C(=O)NCc2ccc(O)c([N+](=O)[O-])c2)[nH]c2ccccc12 [‘6943, 3-Cyano-N-(4-hydroxy-3-nitrobenzyl)-1H-indole-2-carboxamide]
inhibition of MDH or AmpC [10]: inhibited MDH or AmpC at relevant concentrations | inhibition of MDH or AmpC with detergent [10]: inhibition was largely eliminated | colloid-like particle formation by DLS [4]: did form colloid-like particles by DLS

Cn1c(C(=O)NCc2ccc(O)c([N+](=O)[O-])c2)c(Br)c2ccccc21 [‘6947, 3-Bromo-N-(4-hydroxy-3-nitrobenzyl)-1-methyl-1H-indole-2-carboxamide]
inhibition of MDH or AmpC [10]: inhibited MDH or AmpC at relevant concentrations | inhibition of MDH or AmpC with detergent [10]: inhibition was largely eliminated | colloid-like particle formation by DLS [4]: did form colloid-like particles by DLS

Cc1c(C(=O)/C=C/c2cc(Br)c(O)cc2F)c(C#N)c2n1CCC2 [‘6953, (E)-6-(3-(5-Bromo-2-fluoro-4-hydroxyphenyl)acryloyl)-5-methyl-2,3-dihydro-1H-pyrrolizine-7-carbonitrile]
inhibition of MDH or AmpC [10]: inhibited MDH or AmpC at relevant concentrations | inhibition of MDH or AmpC with detergent [10]: inhibition was largely eliminated | colloid-like particle formation by DLS [4]: did form colloid-like particles by DLS

Cn1c(=O)[nH]c2ncc(-c3cccc(C(=O)Nc4cccc(C#N)c4)c3)cc21 [‘9213, N-(3-Cyanophenyl)-3-(1-methyl-2-oxo-2,3-dihydro-1H-imidazo-[4,5-b]pyridin-6-yl)benzamide]
enzyme inhibition at 30 and 50 μM ([1]; tested at 30 and 50 μM): more than 50% | colloid-like particle formation by DLS [4]: did form colloid-like particles by DLS
